From ChEMBL document CHEMBL1156303, “Synthesis and SAR of N-(4-(4-alklylpiperazin-1-yl)phenyl)benzamides as muscarinic acetylcholine receptor subtype 1 (M1) anatgonists” (Bioorg Med Chem Lett, 2010)

System: not listed separately
Experiment: Selectivity ratio of muscarinic M3 receptor over muscarinic M2 receptor

| SMILES | Selectivity ratio |
| --- | --- |
| Cc1ccc(N2C[C@@H]3[C@H](C2)[C@H]3NC(=O)C(O)(c2ccccc2)C2CCCCC2)cc1 (stereo partly specified) | 20 |

Molecular target: T1, Muscarinic acetylcholine receptor M5 (Homo sapiens) (UniProt P08912)
T1 sequence (whole entry): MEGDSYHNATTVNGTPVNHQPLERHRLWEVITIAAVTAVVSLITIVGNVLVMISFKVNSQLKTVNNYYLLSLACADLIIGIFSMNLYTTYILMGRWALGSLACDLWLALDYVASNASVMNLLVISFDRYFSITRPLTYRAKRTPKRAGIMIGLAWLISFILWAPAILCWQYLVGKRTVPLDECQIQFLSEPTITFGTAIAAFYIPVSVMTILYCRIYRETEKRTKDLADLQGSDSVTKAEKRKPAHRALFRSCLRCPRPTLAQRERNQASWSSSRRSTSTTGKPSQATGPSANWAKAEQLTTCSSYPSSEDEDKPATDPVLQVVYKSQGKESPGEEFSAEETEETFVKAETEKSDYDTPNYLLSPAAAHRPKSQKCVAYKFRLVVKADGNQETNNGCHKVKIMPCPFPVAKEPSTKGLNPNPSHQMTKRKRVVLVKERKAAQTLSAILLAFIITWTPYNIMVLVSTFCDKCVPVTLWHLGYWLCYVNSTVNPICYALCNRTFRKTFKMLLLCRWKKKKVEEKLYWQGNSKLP
Experiment: Antagonist activity at human muscarinic M5 receptor expressed in CHO-K1 cells assessed as inhibition of acetylcholine-induced calcium mobilization at 10 uM
Format: functional, cell-based

| SMILES | IC50 [µM] |
| --- | --- |
| CCN1CCN(c2ccc(NC(=O)c3cc(C(F)(F)F)cc(C(F)(F)F)c3)cc2Cl)CC1 | 10 |

Molecular target: T2, Muscarinic acetylcholine receptor M5 (Homo sapiens, UniProt P08912)
T2 sequence (P08912 whole entry): T1 sequence (whole entry)
Experiment: Antagonist activity at human muscarinic M5 receptor expressed in CHO-K1 cells assessed as inhibition of acetylcholine-induced calcium mobilization
Format: functional, cell-based

| SMILES | IC50 [µM] |
| --- | --- |
| CCN1CCN(c2ccc(NC(=O)c3cccc(C(F)(F)F)c3)cc2Cl)CC1 | 4.1 |
| CCN1CCN(c2ccc(NC(=O)c3ccc(F)c(F)c3)cc2Cl)CC1 | > 10 |
| CCN1CCN(c2ccc(NC(=O)c3ccc(OC)cc3)cc2Cl)CC1 | > 10 |
| CCN1CCN(c2ccc(NC(=O)c3cccc(C)c3)cc2Cl)CC1 | 3.5 |
| CCN1CCN(c2ccc(NC(=O)c3ccccc3Cl)cc2Cl)CC1 | 2.3 |
| CCN1CCN(c2ccc(NC(=O)c3c(F)c(F)c(F)c(F)c3F)cc2Cl)CC1 | 0.83 |
| CCN1CCN(c2ccc(NC(=O)c3cc(C(F)(F)F)cc(C(F)(F)F)c3)cc2Cl)CC1 | > 10 |
| CCN1CCN(c2ccc(NC(=O)c3ccccc3OC)cc2Cl)CC1 | 1.3 |
| CCN1CCN(c2ccc(NC(=O)c3ccccc3)cc2Cl)CC1 | > 10 |
| CCN1CCN(c2ccc(NC(=O)c3cc(C(F)(F)F)ccc3C(F)(F)F)cc2Cl)CC1 | 4.1 |
| CCN1CCN(c2ccc(NC(=O)c3ccc(C)cc3)cc2Cl)CC1 | 6.9 |

Molecular target: Muscarinic acetylcholine receptor M3 (Homo sapiens, UniProt P20309)
Experiment: Antagonist activity at human muscarinic M3 receptor expressed in CHO-K1 cells assessed as inhibition of acetylcholine-induced calcium mobilization
Format: functional, cell-based

Muscarinic acetylcholine receptor M3, sequence (P20309 whole entry): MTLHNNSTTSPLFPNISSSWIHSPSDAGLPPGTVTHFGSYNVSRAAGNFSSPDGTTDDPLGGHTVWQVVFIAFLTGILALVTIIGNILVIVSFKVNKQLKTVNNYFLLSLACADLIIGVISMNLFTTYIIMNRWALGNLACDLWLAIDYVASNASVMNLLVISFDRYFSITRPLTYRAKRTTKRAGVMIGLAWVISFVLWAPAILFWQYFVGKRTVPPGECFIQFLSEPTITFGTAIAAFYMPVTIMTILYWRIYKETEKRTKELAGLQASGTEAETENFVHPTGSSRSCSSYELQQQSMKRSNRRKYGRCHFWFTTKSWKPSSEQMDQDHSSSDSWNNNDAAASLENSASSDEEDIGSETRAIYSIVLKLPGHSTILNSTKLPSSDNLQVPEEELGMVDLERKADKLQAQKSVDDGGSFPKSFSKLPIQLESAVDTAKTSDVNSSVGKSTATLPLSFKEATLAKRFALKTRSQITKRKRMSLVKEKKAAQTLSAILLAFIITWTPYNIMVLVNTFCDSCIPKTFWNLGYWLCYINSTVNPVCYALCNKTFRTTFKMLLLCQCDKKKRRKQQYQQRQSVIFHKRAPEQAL

| SMILES | IC50 [µM] |
| --- | --- |
| CCN1CCN(c2ccc(NC(=O)c3cccc(C(F)(F)F)c3)cc2Cl)CC1 | 4.3 |
| CCN1CCN(c2ccc(NC(=O)c3ccc(F)c(F)c3)cc2Cl)CC1 | > 10 |
| CCN1CCN(c2ccc(NC(=O)c3ccc(OC)cc3)cc2Cl)CC1 | > 10 |
| CCN1CCN(c2ccc(NC(=O)c3cccc(C)c3)cc2Cl)CC1 | > 10 |
| CCN1CCN(c2ccc(NC(=O)c3c(F)c(F)c(F)c(F)c3F)cc2Cl)CC1 | 3.7 |
| CCN1CCN(c2ccc(NC(=O)c3cc(C(F)(F)F)cc(C(F)(F)F)c3)cc2Cl)CC1 | > 10 |
| CCN1CCN(c2ccc(NC(=O)c3ccccc3OC)cc2Cl)CC1 | 5.6 |
| CCN1CCN(c2ccc(NC(=O)c3ccccc3)cc2Cl)CC1 | > 10 |
| CCN1CCN(c2ccc(NC(=O)c3cc(C(F)(F)F)ccc3C(F)(F)F)cc2Cl)CC1 | 4.2 |
| CCN1CCN(c2ccc(NC(=O)c3ccc(C)cc3)cc2Cl)CC1 | 3.7 |

Molecular target: T3, Muscarinic acetylcholine receptor M4 (Homo sapiens, UniProt P08173)
T3 sequence (P08173 whole entry): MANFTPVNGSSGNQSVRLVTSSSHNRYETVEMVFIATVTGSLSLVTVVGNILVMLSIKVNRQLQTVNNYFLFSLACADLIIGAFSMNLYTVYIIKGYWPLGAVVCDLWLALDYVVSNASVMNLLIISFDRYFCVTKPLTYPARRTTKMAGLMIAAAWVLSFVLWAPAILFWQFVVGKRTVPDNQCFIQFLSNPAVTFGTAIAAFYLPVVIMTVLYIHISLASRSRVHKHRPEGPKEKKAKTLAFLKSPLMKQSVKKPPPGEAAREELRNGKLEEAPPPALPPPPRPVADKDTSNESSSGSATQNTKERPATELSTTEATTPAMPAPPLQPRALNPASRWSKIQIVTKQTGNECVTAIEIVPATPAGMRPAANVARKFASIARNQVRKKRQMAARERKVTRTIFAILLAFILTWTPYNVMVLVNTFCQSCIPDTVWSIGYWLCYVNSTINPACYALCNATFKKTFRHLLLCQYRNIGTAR
Experiment: Antagonist activity at human muscarinic M4 receptor expressed in CHO-K1 cells coexpressing Gqi5 chimeric G-protein assessed as inhibition of acetylcholine-induced calcium mobilization
Format: functional, cell-based
Summary of the method: (§1)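 Stable muscarinic cell lines (hM2 and hM4 stably transfected with Gqi5 chimera) plated overnight, then loaded with 2 µM Fluo-4 AM in HBSS with 20 mM HEPES and 2.5 mM probenecid, pH 7.4, for 45 min at 37°C. Dye replaced with assay buffer. Cells pre-incubated with compound at 10 µM or across a concentration-response curve, then challenged with sub-maximal acetylcholine or carbachol. Read-out: calcium mobilization.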

| SMILES | IC50 [µM] |
| --- | --- |
| CCN1CCN(c2ccc(NC(=O)c3cccc(C(F)(F)F)c3)cc2Cl)CC1 | 3.7 |
| CCN1CCN(c2ccc(NC(=O)c3ccc(F)c(F)c3)cc2Cl)CC1 | > 10 |
| CCN1CCN(c2ccc(NC(=O)c3cc(C(F)(F)F)cc(C(F)(F)F)c3)cc2Cl)CC1 | 3.7 |
| CCN1CCN(c2ccc(NC(=O)c3ccccc3)cc2Cl)CC1 | > 10 |
| CCN1CCN(c2ccc(NC(=O)c3cc(C(F)(F)F)ccc3C(F)(F)F)cc2Cl)CC1 | 1.5 |
| CCN1CCN(c2ccc(NC(=O)c3ccc(C)cc3)cc2Cl)CC1 | > 10 |

Molecular target: T4, Muscarinic acetylcholine receptor M2 (Homo sapiens, UniProt P08172)
T4 sequence (P08172 whole entry): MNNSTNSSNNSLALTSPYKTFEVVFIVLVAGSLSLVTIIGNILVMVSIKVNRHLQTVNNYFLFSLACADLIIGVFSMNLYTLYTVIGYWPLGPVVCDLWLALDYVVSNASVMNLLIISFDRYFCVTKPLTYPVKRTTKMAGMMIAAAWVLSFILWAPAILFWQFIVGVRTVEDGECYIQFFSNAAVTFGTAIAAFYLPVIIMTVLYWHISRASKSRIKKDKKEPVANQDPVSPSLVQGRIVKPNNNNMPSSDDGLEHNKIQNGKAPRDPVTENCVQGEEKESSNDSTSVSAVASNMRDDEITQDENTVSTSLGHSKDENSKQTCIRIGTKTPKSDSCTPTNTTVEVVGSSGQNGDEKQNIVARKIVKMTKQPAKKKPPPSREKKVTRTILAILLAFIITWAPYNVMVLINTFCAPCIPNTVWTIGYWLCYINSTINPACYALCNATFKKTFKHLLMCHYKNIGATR
Experiment: Antagonist activity at human muscarinic M2 receptor expressed in CHO-K1 cells coexpressing Gqi5 chimeric G-protein assessed as inhibition of acetylcholine-induced calcium mobilization
Format: functional, cell-based
Summary of the method: as §1

| SMILES | IC50 [µM] |
| --- | --- |
| CCN1CCN(c2ccc(NC(=O)c3cccc(C(F)(F)F)c3)cc2Cl)CC1 | > 10 |
| CCN1CCN(c2ccc(NC(=O)c3ccc(F)c(F)c3)cc2Cl)CC1 | > 10 |
| CCN1CCN(c2ccc(NC(=O)c3cc(C(F)(F)F)cc(C(F)(F)F)c3)cc2Cl)CC1 | > 10 |
| CCN1CCN(c2ccc(NC(=O)c3ccccc3)cc2Cl)CC1 | > 10 |
| CCN1CCN(c2ccc(NC(=O)c3cc(C(F)(F)F)ccc3C(F)(F)F)cc2Cl)CC1 | 2.7 |
| CCN1CCN(c2ccc(NC(=O)c3ccc(C)cc3)cc2Cl)CC1 | > 10 |

Molecular target: T5, Muscarinic acetylcholine receptor M1 (Homo sapiens, UniProt P11229)
T5 sequence (P11229 whole entry): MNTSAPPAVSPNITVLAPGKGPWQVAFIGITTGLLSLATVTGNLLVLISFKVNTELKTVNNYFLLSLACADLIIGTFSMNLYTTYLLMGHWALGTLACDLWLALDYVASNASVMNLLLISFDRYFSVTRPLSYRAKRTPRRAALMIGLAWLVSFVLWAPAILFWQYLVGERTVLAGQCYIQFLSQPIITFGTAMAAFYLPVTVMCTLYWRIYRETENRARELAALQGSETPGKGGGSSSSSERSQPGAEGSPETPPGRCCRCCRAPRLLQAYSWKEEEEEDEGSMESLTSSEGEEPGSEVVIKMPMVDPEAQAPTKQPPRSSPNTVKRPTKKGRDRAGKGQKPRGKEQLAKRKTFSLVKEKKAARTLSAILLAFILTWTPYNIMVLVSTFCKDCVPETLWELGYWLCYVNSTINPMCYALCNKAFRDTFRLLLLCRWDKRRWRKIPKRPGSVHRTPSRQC
Experiment: Antagonist activity at human muscarinic M1 receptor expressed in CHO-K1 cells assessed as inhibition of acetylcholine-induced calcium mobilization
Format: functional, cell-based

| SMILES | IC50 [µM] |
| --- | --- |
| CCN1CCN(c2ccc(NC(=O)c3cccc(C(F)(F)F)c3)cc2Cl)CC1 | 2.9 |
| CCN1CCN(c2ccc(NC(=O)c3ccc(F)c(F)c3)cc2Cl)CC1 | 4.7 |
| CCN1CCN(c2ccc(NC(=O)c3ccc(OC)cc3)cc2Cl)CC1 | 3.2 |
| CCN1CCN(c2ccc(NC(=O)c3cccc(C)c3)cc2Cl)CC1 | 2.1 |
| CCN1CCN(c2ccc(NC(=O)c3ccccc3Cl)cc2Cl)CC1 | 0.96 |
| CCN1CCN(c2ccc(NC(=O)c3c(F)c(F)c(F)c(F)c3F)cc2Cl)CC1 | 0.35 |
| CCN1CCN(c2ccc(NC(=O)c3cc(C(F)(F)F)cc(C(F)(F)F)c3)cc2Cl)CC1 | 2.6 |
| CCN1CCN(c2ccc(NC(=O)c3ccccc3OC)cc2Cl)CC1 | 0.82 |
| CCN1CCN(c2ccc(NC(=O)c3ccccc3)cc2Cl)CC1 | 3.2 |
| CCN1CCN(c2ccc(NC(=O)c3cc(C(F)(F)F)ccc3C(F)(F)F)cc2Cl)CC1 | 0.49 |
| CCN1CCN(c2ccc(NC(=O)c3ccc(C)cc3)cc2Cl)CC1 | 2.9 |
